This is an account of results in ChEMBL document CHEMBL3091313, “Amino acids derived benzoxazepines: design, synthesis and antitumor activity” (Bioorg Med Chem Lett, 2013).

One series relates to MCF7. In words: Antiproliferative activity against human MCF7 cells after 48 hrs by MTT assay. It is filed as functional, cell-based. The note with it: MCF7, 48 h. The procedure, abridged:
(§1)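 MCF-7 (ER+ve) and MDA-MB-231 (ER-ve) breast cancer cells were exposed to compound or vehicle. Viability was read by MTT and expressed as % cell death versus vehicle, with 4-hydroxytamoxifen as positive control. IC50 came from three independent experiments, each in triplicate.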
(Tetrazolium dyes change colour on reduction, which living cells bring about.)
A word on the IC50: it is the concentration that gives 50% inhibition. A lower IC50 goes with inhibition by little substance. The compound `Cc1ccc(S(=O)(=O)N2Cc3ccccc3OC[C@@H]2Cc2ccc(OCCN3CCCCC3)cc2)cc1` yielded an IC50 of 4.31 µM.

The next series relates to MCF7. Nature of the series: Antiproliferative activity against human MCF7 cells after 72 hrs by MTT assay. In kind it is functional, cell-based. Particulars: MCF7, 72 h. In a few lines: as §1
`Cc1ccc(S(=O)(=O)N2Cc3ccccc3OC[C@@H]2Cc2ccc(OCCN3CCCCC3)cc2)cc1` came in with an IC50 of 3.23 µM.

Compound `Cc1ccc(S(=O)(=O)N2Cc3ccccc3OCC2Cc2ccc(O)cc2)cc1` (stereo not drawn) registered an IC50 of 10 µM.

The next series concerns MCF7. Nature of the series: Antiproliferative activity against human MCF7 cells after 24 hrs by MTT assay. In kind it is functional, cell-based. The note with it: MCF7, 24 h. The procedure, abridged:
as §1
Turning to `Cc1ccc(S(=O)(=O)N2Cc3ccccc3OC[C@@H]2Cc2ccc(OCCN3CCCCC3)cc2)cc1`, the IC50 stood at 9.62 µM.

Take `CCN(CC)CCOc1ccc(CN2Cc3ccccc3OC[C@@H]2Cc2ccc(OC)cc2)cc1`: 14.5 µM corresponded to half-maximal inhibition (IC50).

With `COc1ccc(C[C@H]2COc3ccccc3CN2Cc2ccc(O)cc2)cc1`, the IC50 worked out at 10.3 µM. The IC50 values of the last two compounds are within 1.5-fold of each other.

For `COc1ccc(C[C@H]2COc3ccccc3CN2Cc2ccc(OCCN3CCCCC3)cc2)cc1`, the IC50 was above 20 µM.

In turn, `CCN(CC)CCOc1ccc(C[C@H]2COc3c(cccc3OC)CN2S(=O)(=O)c2ccc(C)cc2)cc1` registered an IC50 above 20 µM.

In the case of `COc1cccc2c1OC[C@H](Cc1ccc(OCCN3CCOCC3)cc1)N(S(=O)(=O)c1ccc(C)cc1)C2`, the 50% inhibitory concentration (IC50) is above 20 µM.

As to `COc1ccc2c(c1)OC[C@H](Cc1ccc(O)cc1)N(S(=O)(=O)c1ccc(C)cc1)C2`, the IC50 is above 20 µM.

`COc1ccc(C[C@H]2COc3ccccc3CN2Cc2ccc(OCCN(C)C)cc2)cc1` came in with an IC50 above 20 µM.

Compound `COc1cccc2c1OC[C@H](Cc1ccc(OCCN3CCCCCC3)cc1)N(S(=O)(=O)c1ccc(C)cc1)C2` had an IC50 above 20 µM.

`COc1cccc2c1OC[C@H](Cc1ccc(OCCN3CCCC3)cc1)N(S(=O)(=O)c1ccc(C)cc1)C2` registered an IC50 above 20 µM.

The compound `COc1ccc(C[C@H]2COc3ccccc3CN2Cc2ccc(OCCN3CCCC3)cc2)cc1` displayed an IC50 of 12.5 µM.

As for `COc1ccc2c(c1)CN(S(=O)(=O)c1ccc(C)cc1)[C@@H](CC(C)C)CO2`, the IC50 is above 20 µM.

`COc1ccc(C[C@H]2COc3ccccc3CN2C(=O)OC(C)(C)C)cc1` gave an IC50 above 20 µM.

`COc1ccc2c(c1)CN(S(=O)(=O)c1ccc(C)cc1)[C@@H](Cc1c[nH]c3ccccc13)CO2`: the IC50 was above 20 µM.

The compound `CCC(=C(c1ccc(O)cc1)c1ccc(OCCN(C)C)cc1)c1ccccc1` displayed an IC50 of 7.2 µM. That is a single-digit micromolar value.

In the case of `COc1ccc(C[C@H]2COc3ccccc3CN2)cc1`, the IC50 was above 20 µM.

As to `COc1ccc(C[C@H]2COc3ccccc3CN2Cc2ccc(OCCN3CCCCCC3)cc2)cc1`, the IC50 is above 20 µM.

As to `COc1cccc2c1OC[C@H](Cc1ccc(OCCN(C)C)cc1)N(S(=O)(=O)c1ccc(C)cc1)C2`, the IC50 is above 20 µM.

System in another series: not listed separately
Nature of the series: Safety index, ratio of IC50 for HEK293 cells to IC50 for human MCF7 cells. In kind it is toxicity, cell-based. The note with it: HEK293 cells versus MCF7 cells, read-out: Ratio IC50. In a few lines: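 Cell death was assessed by MTT assay after 72 h exposure. The ratio was calculated as the HEK-293 IC50 divided by the MCF-7 EC50.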
Regarding `Cc1ccc(S(=O)(=O)N2Cc3ccccc3OCC2Cc2ccc(O)cc2)cc1` (stereo not drawn), the selectivity ratio was 3.

In the next series the test system is MDA-MB-231. Nature of the series: Antiproliferative activity against human MDA-MB-231 cells after 48 hrs by MTT assay. The note with it: MDA-MB-231, 48 h. In kind it is functional, cell-based. In a few lines:
as §1
`Cc1ccc(S(=O)(=O)N2Cc3ccccc3OC[C@@H]2Cc2ccc(OCCN3CCCCC3)cc2)cc1` returned an IC50 of 5.12 µM.

The subject of a further series is HEK293. In words: Cytotoxicity against HEK293 cells after 24 hrs by MTT assay. Particulars: Homo sapiens, HEK293, 72 h; in the assay text read “after 72 hrs” for “after 24 hrs”. It is filed as cell-based.
Compound `Cc1ccc(S(=O)(=O)N2Cc3ccccc3OCC2Cc2ccc(O)cc2)cc1` (stereo not drawn) displayed an IC50 of 30 µM. In other words, the double-digit micromolar range.

Another series has as its system MDA-MB-231. Nature of the series: Antiproliferative activity against human MDA-MB-231 cells after 24 hrs by MTT assay. In kind it is functional, cell-based. The note with it: MDA-MB-231, 24 h. The procedure, abridged: as §1
The compound `Cc1ccc(S(=O)(=O)N2Cc3ccccc3OC[C@@H]2Cc2ccc(OCCN3CCCCC3)cc2)cc1` registered an IC50 of 10.2 µM.

In turn, `CCN(CC)CCOc1ccc(CN2Cc3ccccc3OC[C@@H]2Cc2ccc(OC)cc2)cc1` gave an IC50 of 18.6 µM.

`COc1ccc(C[C@H]2COc3ccccc3CN2Cc2ccc(O)cc2)cc1`: the IC50 was 13.2 µM.

`COc1ccc(C[C@H]2COc3ccccc3CN2Cc2ccc(OCCN3CCCCC3)cc2)cc1` returned an IC50 above 20 µM.

In turn, `CCN(CC)CCOc1ccc(C[C@H]2COc3c(cccc3OC)CN2S(=O)(=O)c2ccc(C)cc2)cc1` had a concentration for half-maximal inhibition (IC50) above 20 µM.

For `COc1cccc2c1OC[C@H](Cc1ccc(OCCN3CCOCC3)cc1)N(S(=O)(=O)c1ccc(C)cc1)C2`, the IC50 was above 20 µM.

`COc1ccc2c(c1)OC[C@H](Cc1ccc(O)cc1)N(S(=O)(=O)c1ccc(C)cc1)C2` returned an IC50 above 20 µM.

As to `COc1ccc(C[C@H]2COc3ccccc3CN2Cc2ccc(OCCN(C)C)cc2)cc1`, the IC50 was above 20 µM.

As for `COc1cccc2c1OC[C@H](Cc1ccc(OCCN3CCCCCC3)cc1)N(S(=O)(=O)c1ccc(C)cc1)C2`, the IC50 was above 20 µM.

Take `COc1cccc2c1OC[C@H](Cc1ccc(OCCN3CCCC3)cc1)N(S(=O)(=O)c1ccc(C)cc1)C2`: the IC50 was above 20 µM.

Turning to `COc1ccc(C[C@H]2COc3ccccc3CN2Cc2ccc(OCCN3CCCC3)cc2)cc1`, the IC50 was 15.7 µM.

`COc1ccc2c(c1)CN(S(=O)(=O)c1ccc(C)cc1)[C@@H](CC(C)C)CO2` gave an IC50 above 20 µM.

With `COc1ccc(C[C@H]2COc3ccccc3CN2C(=O)OC(C)(C)C)cc1`, the IC50 is above 20 µM.

In turn, `COc1ccc2c(c1)CN(S(=O)(=O)c1ccc(C)cc1)[C@@H](Cc1c[nH]c3ccccc13)CO2` had an IC50 above 20 µM.

`CCC(=C(c1ccc(O)cc1)c1ccc(OCCN(C)C)cc1)c1ccccc1` had an IC50 of 10.4 µM. In other words, the double-digit micromolar range.

On to `COc1ccc(C[C@H]2COc3ccccc3CN2)cc1`, for which the IC50 was above 20 µM.

Take `COc1ccc(C[C@H]2COc3ccccc3CN2Cc2ccc(OCCN3CCCCCC3)cc2)cc1`: the IC50 is above 20 µM.

`COc1cccc2c1OC[C@H](Cc1ccc(OCCN(C)C)cc1)N(S(=O)(=O)c1ccc(C)cc1)C2` registered an IC50 above 20 µM.

For a further series, the system named is MDA-MB-231. Nature of the series: Antiproliferative activity against human MDA-MB-231 cells after 72 hrs by MTT assay. In kind it is functional, cell-based. The note with it: MDA-MB-231, 72 h. The procedure, abridged:
as §1
`Cc1ccc(S(=O)(=O)N2Cc3ccccc3OC[C@@H]2Cc2ccc(OCCN3CCCCC3)cc2)cc1` displayed an IC50 of 4.2 µM.
